According to ChEMBL document CHEMBL3600302, “A Ligand-Based Drug Design. Discovery of 4-Trifluoromethyl-7,8-pyranocoumarin as a Selective Inhibitor of Human Cytochrome P450 1A2” (J Med Chem, 2015):

How the values were obtained:
[1] = biological target: T1, Cytochrome P450 1A1 (Homo sapiens, UniProt P04798); experiment: Inhibition of human microsomal CYP1A1-dependent ethoxyresorufin-O-deethylase activity by spectrofluorimetric analysis in presence of NADPH regenerating solution
T1 sequence (P04798 whole entry): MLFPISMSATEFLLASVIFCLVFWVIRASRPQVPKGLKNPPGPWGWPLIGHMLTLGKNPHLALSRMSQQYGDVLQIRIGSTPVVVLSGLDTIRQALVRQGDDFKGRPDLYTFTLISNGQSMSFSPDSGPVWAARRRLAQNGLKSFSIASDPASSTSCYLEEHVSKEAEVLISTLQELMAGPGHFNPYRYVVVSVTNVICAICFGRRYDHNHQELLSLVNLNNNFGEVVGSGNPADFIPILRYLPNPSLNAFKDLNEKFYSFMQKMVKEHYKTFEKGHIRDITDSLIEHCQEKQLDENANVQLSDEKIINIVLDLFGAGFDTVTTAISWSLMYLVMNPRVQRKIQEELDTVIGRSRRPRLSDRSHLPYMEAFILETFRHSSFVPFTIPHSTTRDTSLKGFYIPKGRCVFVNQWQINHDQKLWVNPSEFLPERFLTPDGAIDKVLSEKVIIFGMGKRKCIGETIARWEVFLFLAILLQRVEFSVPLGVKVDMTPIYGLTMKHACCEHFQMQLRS
Procedure, shortened: (§1)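 Microsomal P450 (final 5 nM) in 0.1 M potassium phosphate pH 7.6 with MgCl2 at 37 °C. Substrate final 5 µM: ethoxyresorufin for 1A1/1B1, methoxyresorufin for 1A2. […] Ki was taken as the x-intercept of Dixon plots (1/v0 vs [I]). Mean ± SD of three independent experiments. Selectivity ratios are ratios of these Ki.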

[2] = tested on: HepG2; experiment: Cytotoxicity against human HepG2 cells assessed as cell viability up to 10^-5 M after 72 hrs by MTT assay; type: cell-based; settings: hepg2, 72 h
[3] = biological target: T2, Cytochrome P450 1A2 (Homo sapiens, UniProt P05177); experiment: Inhibition of CYP1A2-dependent methoxyresorufin-O-demethylase activity in human HepG2 cells at > 10^-6 M preincubated for 24 hrs followed by substrate addition measured at 10, 30, 60 mins by fluorescence assay; type: cell-based; settings: hepg2, 1 h
T2 sequence (P05177 whole entry): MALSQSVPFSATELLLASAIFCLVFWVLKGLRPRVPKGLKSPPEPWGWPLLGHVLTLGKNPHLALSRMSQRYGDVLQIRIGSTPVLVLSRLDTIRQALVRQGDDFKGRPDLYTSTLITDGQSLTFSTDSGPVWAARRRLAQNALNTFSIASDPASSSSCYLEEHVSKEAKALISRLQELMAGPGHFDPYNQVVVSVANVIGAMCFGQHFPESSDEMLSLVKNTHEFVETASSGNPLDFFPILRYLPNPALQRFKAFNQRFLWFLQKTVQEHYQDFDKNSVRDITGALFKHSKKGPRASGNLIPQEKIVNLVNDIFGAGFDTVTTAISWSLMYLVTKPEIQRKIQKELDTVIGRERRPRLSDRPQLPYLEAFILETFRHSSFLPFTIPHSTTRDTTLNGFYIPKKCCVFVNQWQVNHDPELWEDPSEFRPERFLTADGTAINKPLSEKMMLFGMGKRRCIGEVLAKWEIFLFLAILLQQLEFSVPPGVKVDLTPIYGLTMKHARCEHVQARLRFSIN
Procedure, shortened: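 HepG2 cells (DMEM, 10% FBS, 37 °C, 5% CO2), 2 × 10^5 per well, plated overnight. Exposed 24 h to compound at final 10^-4 to 10^-7 M in DMSO. 10^-5 M βNF positive control, DMSO blank. Then washed with PBS and given medium with 5 × 10^-6 M methoxyresorufin. Resorufin fluorescence (ex 535/em 585 nm) read at 10, 30, 60 min. Triplicate, three independent experiments, unpaired t test.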

[4] = biological target: T3, Cytochrome P450 1B1 (Homo sapiens, UniProt Q16678); experiment: Inhibition of human microsomal CYP1B1-dependent ethoxyresorufin-O-deethylase activity by spectrofluorimetric analysis in presence of NADPH regenerating solution
T3 sequence (Q16678 whole entry): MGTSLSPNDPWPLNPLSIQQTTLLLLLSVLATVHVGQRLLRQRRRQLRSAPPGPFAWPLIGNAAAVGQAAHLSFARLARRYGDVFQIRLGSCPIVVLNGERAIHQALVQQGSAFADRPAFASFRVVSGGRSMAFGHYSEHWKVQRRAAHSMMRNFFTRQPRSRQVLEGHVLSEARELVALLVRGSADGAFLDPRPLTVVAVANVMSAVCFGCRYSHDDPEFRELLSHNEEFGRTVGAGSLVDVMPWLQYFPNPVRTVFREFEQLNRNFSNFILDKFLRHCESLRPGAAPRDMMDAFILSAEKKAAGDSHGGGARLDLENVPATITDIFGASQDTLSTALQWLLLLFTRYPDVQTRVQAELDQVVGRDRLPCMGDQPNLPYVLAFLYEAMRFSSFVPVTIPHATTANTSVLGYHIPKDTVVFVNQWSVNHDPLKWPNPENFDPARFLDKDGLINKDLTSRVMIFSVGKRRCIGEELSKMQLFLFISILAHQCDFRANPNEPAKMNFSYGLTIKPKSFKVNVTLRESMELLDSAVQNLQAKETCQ
Procedure, shortened: (§2)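 Microsomal P450 (final 5 nM) in 0.1 M potassium phosphate pH 7.6 with MgCl2 at 37 °C. Substrate final 5 µM: ethoxyresorufin for 1A1/1B1, methoxyresorufin for 1A2. Ki was taken as the x-intercept of Dixon plots (1/v0 vs [I]). Mean ± SD of three independent experiments. Selectivity ratios are ratios of these Ki.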

[5] = biological target: T2, Cytochrome P450 1A2; experiment: Time-dependent inhibition of human microsomal CYP1A2-dependent methoxyresorufin-O-demethylase activity by spectrofluorimetric analysis in presence of NADPH regenerating solution
Procedure, shortened: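 1A2 MROD run with NADPH at 0.0125, 0.025, 0.05 and 0.1 µM inhibitor, product monitored continuously over 6 min. Activity at different times came from first derivatives of product curves, expressed as % of control remaining. KI and limiting kinact were derived from the resulting linear plot.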

[6] = species: Homo sapiens; experiment: Selectivity ratio of Ki for human microsomal CYP1A1 to Ki for human microsomal CYP1A2; procedure, shortened: as §1
[7] = biological target: T4, Aryl hydrocarbon receptor (Homo sapiens, UniProt P35869); experiment: Activation of human AhR expressed in Saccharomyces cerevisiae MYA-3637 assessed as upregulation of cytochrome P450 expression at <10^-6 M by LacZ reporter assay; type: ADME
T4 sequence (P35869 whole entry): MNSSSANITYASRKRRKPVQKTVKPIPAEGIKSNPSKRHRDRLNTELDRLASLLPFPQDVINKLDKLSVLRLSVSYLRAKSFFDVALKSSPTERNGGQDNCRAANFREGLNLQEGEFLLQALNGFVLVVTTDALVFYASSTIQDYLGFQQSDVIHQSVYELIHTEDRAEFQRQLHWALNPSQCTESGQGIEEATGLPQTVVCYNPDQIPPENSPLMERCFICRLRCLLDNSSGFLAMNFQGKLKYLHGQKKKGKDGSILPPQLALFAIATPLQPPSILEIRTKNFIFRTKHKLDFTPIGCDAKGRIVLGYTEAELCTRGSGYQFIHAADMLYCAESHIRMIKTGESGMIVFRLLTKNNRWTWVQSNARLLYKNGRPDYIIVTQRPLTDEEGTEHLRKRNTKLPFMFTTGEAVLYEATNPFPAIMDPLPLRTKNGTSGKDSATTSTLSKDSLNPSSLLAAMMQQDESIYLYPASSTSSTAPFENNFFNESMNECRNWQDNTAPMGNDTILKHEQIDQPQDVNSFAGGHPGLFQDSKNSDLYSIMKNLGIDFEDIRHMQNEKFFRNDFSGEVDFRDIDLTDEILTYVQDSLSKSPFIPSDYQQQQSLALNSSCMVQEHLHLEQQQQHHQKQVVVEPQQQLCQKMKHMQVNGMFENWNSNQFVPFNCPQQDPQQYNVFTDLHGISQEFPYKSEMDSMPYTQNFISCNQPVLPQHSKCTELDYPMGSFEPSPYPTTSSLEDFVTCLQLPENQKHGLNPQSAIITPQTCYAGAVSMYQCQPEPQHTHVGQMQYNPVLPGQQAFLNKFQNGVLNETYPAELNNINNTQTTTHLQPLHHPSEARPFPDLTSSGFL
Procedure, shortened: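 Yeast with integrated human AhR (GAL promoter) and lacZ reporter plasmid, grown on tryptophan-free synthetic minimal medium with galactose instead of glucose. Compounds in DMSO (1% v/v final) added to overnight culture in quadruplicate and left until next day. Abs600 read, then lysis buffer with sarcosyl, DTT and ONPG added. Abs405/Abs600 taken as activation. 10^-8 M βNF positive control. At least three repeats.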

[8] = species: Homo sapiens; experiment: Selectivity ratio of Ki for human microsomal CYP1B1 to Ki for human microsomal CYP1A2; procedure, shortened: as §1
[9] = biological target: T2, Cytochrome P450 1A2; experiment: Inhibition of human microsomal CYP1A2-dependent methoxyresorufin-O-demethylase activity by spectrofluorimetric analysis in presence of NADPH regenerating solution; procedure, shortened: as §2

**Q.** How did the Ki [1] turn out when `O=c1cc(C(F)(F)F)c2ccc3c(c2o1)C=CCO3` was run?
**A.** 60.6 µM

**Q.** And the Activity [2]?
**A.** Non-toxic

**Q.** What about the “inhibition (INH)” value [3] of the same molecule?
**A.** Active

**Q.** And the Ki [4]?
**A.** 20.4 µM

**Q.** And the TDI [5]?
**A.** Not Active

**Q.** And the Ratio Ki [6]?
**A.** 155

**Q.** And the Activity [7]?
**A.** Not Active

**Q.** What about the Ratio Ki [8] of the same molecule?
**A.** 52

**Q.** And the Ki [9]?
**A.** 0.39 µM
